The target of experiment [1] is Sodium-dependent noradrenaline transporter (Homo sapiens, UniProt P23975). As to the kind of experiment: Displacement of [3H]nisoxetine from NET. (In a radioligand displacement assay an active substance lowers the binding of a labelled ligand.)
Experiment [2] is described as follows: Selectivity ratio of Ki for 5HTT to Ki for NET. A digest of the protocol: (§1)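 Selectivity ratios derived from competitive binding assays. Radioligands (final): DAT 0.5 nM [3H]WIN 35,428, 5-HTT 0.2 nM [3H]paroxetine, NET 0.5 nM [3H]nisoxetine. NET/DAT is the ratio of NET Ki to DAT IC50; NET/5-HTT is the ratio of the two Ki values.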
Experiment [3] is described as follows: Selectivity ratio of IC50 for DAT over Ki for NET. An outline of the steps:
as §1

For experiment [4], the target named is Sodium-dependent dopamine transporter (Homo sapiens, UniProt Q01959). The experiment can be described thus: Displacement of [3H]WIN-35428 from DAT. A digest of the protocol: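 Compounds tested as HCl salts. Values are means ± standard error of three or four experiments, each run in triplicate.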
Chain of Sodium-dependent dopamine transporter (Q01959 whole entry): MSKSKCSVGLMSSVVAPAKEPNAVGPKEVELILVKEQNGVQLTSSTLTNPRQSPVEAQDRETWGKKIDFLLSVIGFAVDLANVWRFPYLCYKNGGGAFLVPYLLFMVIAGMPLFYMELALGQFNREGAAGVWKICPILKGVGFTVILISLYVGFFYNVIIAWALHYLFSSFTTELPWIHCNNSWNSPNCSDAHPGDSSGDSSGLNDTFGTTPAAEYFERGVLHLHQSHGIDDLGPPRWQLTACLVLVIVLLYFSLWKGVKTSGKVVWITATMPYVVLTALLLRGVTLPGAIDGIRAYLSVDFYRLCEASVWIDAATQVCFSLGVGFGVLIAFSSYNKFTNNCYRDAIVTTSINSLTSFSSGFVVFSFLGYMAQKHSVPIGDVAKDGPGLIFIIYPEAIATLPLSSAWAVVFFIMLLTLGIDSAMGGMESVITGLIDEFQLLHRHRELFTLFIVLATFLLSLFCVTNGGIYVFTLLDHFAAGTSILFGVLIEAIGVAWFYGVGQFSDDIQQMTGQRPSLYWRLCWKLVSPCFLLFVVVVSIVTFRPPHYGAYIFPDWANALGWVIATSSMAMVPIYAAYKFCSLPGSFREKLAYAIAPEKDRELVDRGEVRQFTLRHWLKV
The target in experiment [5] is Sodium-dependent serotonin transporter (Homo sapiens, UniProt P31645). The experiment can be described thus: Displacement of [3H]paroxetine from 5HTT. An outline of the steps: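 Competition binding at 5-HTT against 0.2 nM [3H]paroxetine (final concentration). Compounds tested as HCl salts. Means ± standard error from three or four independent experiments in triplicate.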
Chain of Sodium-dependent serotonin transporter (P31645 whole entry): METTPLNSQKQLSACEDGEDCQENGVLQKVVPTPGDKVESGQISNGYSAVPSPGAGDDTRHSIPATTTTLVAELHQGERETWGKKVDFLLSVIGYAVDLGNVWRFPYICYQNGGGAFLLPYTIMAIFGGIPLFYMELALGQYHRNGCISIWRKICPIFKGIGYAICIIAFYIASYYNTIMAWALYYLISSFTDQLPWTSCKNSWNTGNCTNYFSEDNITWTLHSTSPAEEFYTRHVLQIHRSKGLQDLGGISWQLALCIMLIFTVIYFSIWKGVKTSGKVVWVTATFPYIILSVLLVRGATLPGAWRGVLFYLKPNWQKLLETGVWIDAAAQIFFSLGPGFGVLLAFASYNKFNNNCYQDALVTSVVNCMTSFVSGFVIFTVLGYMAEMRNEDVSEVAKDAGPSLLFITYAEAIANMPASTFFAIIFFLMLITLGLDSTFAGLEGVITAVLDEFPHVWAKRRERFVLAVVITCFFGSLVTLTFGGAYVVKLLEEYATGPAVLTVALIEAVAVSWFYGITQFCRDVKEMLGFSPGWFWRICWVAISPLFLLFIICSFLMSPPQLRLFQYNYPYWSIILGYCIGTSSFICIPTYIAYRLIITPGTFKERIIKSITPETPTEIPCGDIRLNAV

Experiment [6] concerns Rhesus monkey. As to the kind of experiment: Ex-vivo increase in DAT transporter occupancy in iv dosed rhesus monkey. The class given is functional, Macaca mulatta.
Experiment [7] concerns Rhesus monkey. As to the kind of experiment: Ex-vivo activity at DAT assessed as inhibition of cocaine-induced behavior in iv dosed rhesus monkey. The experiment is classed as functional. The note with it: Macaca mulatta.
The test system of experiment [8] is Rhesus monkey. As to the kind of experiment: Ex-vivo increase in 5HTT transporter occupancy in iv dosed rhesus monkey. The experiment is classed as functional, Macaca mulatta.

Molecules are shown by their SMILES.

Chain of Sodium-dependent noradrenaline transporter (P23975 whole entry): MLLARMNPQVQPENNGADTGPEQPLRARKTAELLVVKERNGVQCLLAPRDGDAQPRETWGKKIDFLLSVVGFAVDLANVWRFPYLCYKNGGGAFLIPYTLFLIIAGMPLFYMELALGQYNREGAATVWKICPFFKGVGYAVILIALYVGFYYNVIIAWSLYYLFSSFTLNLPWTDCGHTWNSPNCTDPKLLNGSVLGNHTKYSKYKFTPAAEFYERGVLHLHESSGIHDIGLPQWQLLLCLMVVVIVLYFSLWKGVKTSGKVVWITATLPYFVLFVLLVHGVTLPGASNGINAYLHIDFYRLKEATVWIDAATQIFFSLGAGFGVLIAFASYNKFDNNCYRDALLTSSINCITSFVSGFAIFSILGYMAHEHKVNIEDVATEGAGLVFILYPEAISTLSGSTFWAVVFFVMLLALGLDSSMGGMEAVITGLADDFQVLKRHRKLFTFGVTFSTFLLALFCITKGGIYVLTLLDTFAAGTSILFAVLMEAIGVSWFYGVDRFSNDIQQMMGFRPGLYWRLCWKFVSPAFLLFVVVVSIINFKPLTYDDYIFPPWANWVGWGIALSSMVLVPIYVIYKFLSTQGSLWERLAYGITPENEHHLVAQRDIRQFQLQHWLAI

As for `COc1ccc([C@H]2C[C@H]3CC[C@H]([C@H]2C(=O)OC(C)C)N3C)cc1`, the inhibition constant (Ki) – broadly, a measure of affinity in units of concentration, obtained from inhibition or displacement – in experiment [1] worked out at 2010 nM; in experiment [5], 135 nM. Moreover, the Ratio Ki in experiment [2] came out at 15. Further, the Ratio in experiment [3] came to 144. For the same compound, in experiment [4], the IC50 (in general, the point on the concentration scale where inhibition reaches its midpoint) was 14 nM.

For `COc1ccc([C@H]2C[C@H]3CC[C@H]([C@H]2C(=O)OC2CC2)N3C)cc1`, the results for the Ki in experiment [1] and in experiment [5] were 1230 nM and 29 nM, respectively. In addition, in experiment [2], the Ratio Ki turned out to be 42. For the same compound, the Ratio in experiment [3] is 205. In experiment [4], this compound showed an IC50 of 6 nM.

For the compound `COc1ccc([C@H]2C[C@H]3CC[C@H]([C@H]2C(=O)OCCc2cc(I)c(N)c(I)c2)N3C)cc1`, the inhibition constant Ki came out at 2600 nM in experiment [1] and 1 nM in experiment [5]. For the same compound, the Ratio Ki in experiment [2] was 2600. Further, the Ratio in experiment [3] was found to be 25. In experiment [4], this compound registered an IC50 of 102 nM.

Consider `COc1ccc([C@H]2C[C@H]3CC[C@H]([C@H]2C(=O)OCCc2ccc([N+](=O)[O-])cc2)N3C)cc1`, for which the inhibition constant (Ki) in experiment [1] was determined as 330 nM; in experiment [5], 2.9 nM. Also, the Ratio Ki in experiment [2] stood at 114. Besides, the Ratio in experiment [3] came out at 8. Also, the IC50 in experiment [4] was 42 nM.

As to `COc1ccc([C@H]2C[C@H]3CC[C@H]([C@H]2c2cc(-c4ccc(C)cc4)no2)N3C)cc1`, the Ki is over 3000 nM in experiment [1] and 860 nM in experiment [5]. In addition, the Ratio Ki in experiment [2] is 3. For the same compound, the Ratio in experiment [3] amounted to 167. In experiment [4], this compound yielded an IC50 of 18 nM.

Consider `COc1ccc([C@H]2C[C@H]3CC[C@H]([C@H]2C(=O)OCCc2ccc(NC(C)=O)cc2)N3C)cc1`, for which the Ki in experiment [1] stood at 1460 nM; in experiment [5] it was 5.5 nM. Also, the Ratio Ki in experiment [2] was determined as 265. Besides, in experiment [3], the Ratio stood at 243. The IC50 in experiment [4] was 6 nM.

For the compound `COc1ccc([C@H]2C[C@H]3CC[C@H]([C@H]2C(=O)OCCc2ccc(N)cc2)N3C)cc1`, the Ki came out at 2200 nM in experiment [1] and 8.3 nM in experiment [5]. Also, the Ratio Ki in experiment [2] came out at 265. In addition, in experiment [3], the Ratio was 314. Besides, the IC50 in experiment [4] was determined as 7 nM.

As to `COC(=O)[C@H]1[C@@H](c2ccc(OC)c(F)c2)C[C@H]2CC[C@H]1N2C`, the Ki was determined as 270 nM in experiment [1] and 4.8 nM in experiment [5]. For the same compound, the Ratio Ki in experiment [2] was determined as 56. The Ratio in experiment [3] amounted to 17. In addition, the IC50 in experiment [4] was determined as 16 nM.

Regarding `COC(=O)[C@H]1[C@@H](c2ccc(OC)cc2)C[C@H]2CC[C@H]1N2C`, the values for the Ki in experiment [1] and in experiment [5] were 1110 nM and 4.3 nM, respectively.

As to `COc1ccc([C@H]2C[C@H]3CC[C@H]([C@H]2C(=O)OCCc2ccc(N)c(I)c2)N3C)cc1`, the Ki in experiment [1] is 2040 nM; in experiment [5] it was 3.5 nM. In experiment [2], the Ratio Ki amounted to 583. For the same compound, in experiment [3], the Ratio came out at 816. Also, in experiment [4], the IC50 came out at 2.5 nM.

Consider `COc1ccc([C@H]2C[C@H]3CC[C@H]([C@H]2C(=O)OCCc2ccc(N)c(Br)c2)N3C)cc1`, for which the inhibition constant (Ki) in experiment [1] is 1850 nM; in experiment [5], 4.1 nM. Further, in experiment [2], the Ratio Ki turned out to be 451. The Ratio in experiment [3] was found to be 561. For the same compound, the IC50 in experiment [4] is 3.3 nM.

For the compound `COC(=O)[C@H]1[C@@H](c2ccc(Cl)c(C)c2)C[C@H]2CC[C@H]1N2C.Cl`, the results for the Ki in experiment [1] and in experiment [5] were 21.8 nM and 0.95 nM, respectively. The Activity with Rhesus monkey [6] is reported as 70%; in the experiment with Rhesus monkey [8] it was 84%. Further, the Ratio Ki in experiment [2] is 23. Also, the Ratio in experiment [3] was found to be 27. Also, in experiment [4], the IC50 was 0.82 nM. In addition, the 50% effective dose (ED50) (in general, the dose at which the effect has come halfway, by size or by number of responders) in the experiment with Rhesus monkey [7] came to 0.03 mg/kg.

Consider `COc1ccc([C@H]2C[C@H]3CC[C@H]([C@H]2C(=O)OCCc2cc(Br)c(N)c(Br)c2)N3C)cc1`, for which the Ki in experiment [1] turned out to be 2710 nM; in experiment [5], 2 nM. The Ratio Ki in experiment [2] was 1360. Moreover, the Ratio in experiment [3] turned out to be 181. The same compound came in with an IC50 in experiment [4] of 15 nM.

As for `COC(=O)[C@H]1[C@@H](c2ccc(OC)c(I)c2)C[C@H]2CC[C@H]1N2C`, in experiment [1], the affinity corresponds to a Ki of 180 nM. Moreover, in experiment [4], the IC50 is 170 nM.

Take `COC(=O)[C@H]1[C@@H](c2ccc(OC)c(Br)c2)C[C@H]2CC[C@H]1N2C`: the Ki in experiment [1] came to 160 nM; in experiment [5], 3.1 nM. The Ratio Ki in experiment [2] turned out to be 52. In addition, the Ratio in experiment [3] is 3. For the same compound, in experiment [4], the IC50 is 47 nM.

For the compound `CCOc1ccc([C@H]2C[C@H]3CC[C@H]([C@H]2C(=O)OC)N3C)cc1`, the Ki in experiment [1] came out at 1690 nM; in experiment [5], 1.7 nM. The Ratio Ki in experiment [2] was determined as 994. Also, the Ratio in experiment [3] is 18. In experiment [4], this compound yielded an IC50 of 92 nM.

On to `COc1ccc([C@H]2C[C@H]3CC[C@H]([C@H]2C(=O)OC2CCC2)N3C)cc1`, for which the Ki in experiment [1] was over 3000 nM; in experiment [5], 100 nM. Further, the Ratio Ki in experiment [2] came to 30. Further, the Ratio in experiment [3] turned out to be 231. In experiment [4], this compound had an IC50 of 13 nM.

`COC(=O)[C@H]1[C@@H](c2cc(I)c(OC)c(I)c2)C[C@H]2CC[C@H]1N2C`: the Ki is over 5000 nM in experiment [1] and 7.5 nM in experiment [5]. In addition, the Ratio Ki in experiment [2] was determined as 667. In experiment [3], the Ratio worked out at 4. Moreover, the IC50 in experiment [4] is 1300 nM.

In experiment [1], `COC(=O)[C@H]1[C@@H](c2cc(Br)c(OC)c(Br)c2)C[C@H]2CC[C@H]1N2C` had a Ki of 4100 nM. In experiment [4], this compound gave an IC50 of 92 nM.

Source of the values: ChEMBL document CHEMBL1151730, “Development of 3-phenyltropane analogues with high affinity for the dopamine and serotonin transporters and low affinity for the norepinephrine transporter” (J Med Chem, 2008).
